Active and inactive are the calls of the source. The calls are words filed in the database; no cut-off is given here.
Experiments:
NCI-H1703 [1] = test: Antiproliferative activity against human NCI-H1703 cells after 72 hrs by MTT assay; type: functional, cell-based; details: NCI-H1703, 72 h
Summary of the method: (§1)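 Compounds (10 mM DMSO stocks, final DMSO ≤0.1%) added at increasing concentrations in PBS, incubated 72 h at 37 °C. MTT read-out, six repeats per concentration, at least two independent experiments.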

NCI-H441 = test: Antiproliferative activity against human NCI-H441 cells after 72 hrs by MTT assay; type: functional, cell-based; details: NCI-H441, 72 h; summary of the method: as §1
[2] = Antiproliferative activity against human NCI-H1373 cells after 72 hrs by MTT assay; type: functional, cell-based; details: NCI-H1373, 72 h; summary of the method: as §1
NCI-H2122 = test: Antiproliferative activity against human NCI-H2122 cells after 72 hrs by MTT assay; type: functional, cell-based; details: NCI-H2122, 72 h; summary of the method: as §1
[3] = Antiproliferative activity against human NCI-H1944 cells after 72 hrs by MTT assay; type: functional, cell-based; details: NCI-H1944, 72 h; summary of the method: as §1
NCI-H1703 [4] = test: Antitumor activity against human NCI-H1703 cells xenografted in athymic NCr Charles river nu/nu mouse assessed as reduction of tumor growth at 6 umol/kg, iv administered 3 times a week for 3 weeks relative to vehicle treated control; type: functional, organism-based
Summary of the method: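 H1703 xenografts (5×10^6 cells s.c., flank) in 7-week-old female athymic NCr-nu/nu mice, treated from tumor size ≥2×2×2 mm. Mice killed 2 h after the last dose; tumors excised and weighed. 13–15 mice/group; Mann-Whitney test against vehicle.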

NCI-H1703 [5] = test: Antitumor activity against human NCI-H1703 cells xenografted in athymic NCr Charles river nu/nu mouse assessed as reduction of tumor weight at 6 umol/kg, iv administered 3 times a week for 3 weeks relative to vehicle treated control; type: functional; design: scale not given: the % may be the effect or the level left
Summary of the method: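 H1703 cells (5×10^6) injected s.c. into the flank of 7-week-old female athymic NCr-nu/nu mice. Dosing began once tumors reached at least 2×2×2 mm (typically 4 weeks). Body weight recorded before each injection. Mice sacrificed 2 h after the last dose and tumors excised and weighed. 13–15 mice/group; Mann-Whitney test; mean ± SE.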

Mus musculus [6] = test: Toxicity in human NCI-H1703 cells xenografted athymic NCr nu/nu Charles river mouse assessed as change in body weight at 6 umol/kg, iv administered 3 times a week for 3 weeks (reference value: 22.5 +/- 0.4g); type: organism-based; details: in vivo, 504 h
[7] = Activation of JNK phosphorylation at Thr183 and Tyr185 in human NCI-H1703 cells at 1 uM within 30 mins by Western blot analysis; type: cell-based
[8] = target: T1, Dual specificity mitogen-activated protein kinase kinase 4 (Homo sapiens) (UniProt P45985); test: Activation of SEK1 phosphorylation at Thr261 in human NCI-H1703 cells at 1 uM by Western blot analysis; type: cell-based
T1 sequence (whole entry): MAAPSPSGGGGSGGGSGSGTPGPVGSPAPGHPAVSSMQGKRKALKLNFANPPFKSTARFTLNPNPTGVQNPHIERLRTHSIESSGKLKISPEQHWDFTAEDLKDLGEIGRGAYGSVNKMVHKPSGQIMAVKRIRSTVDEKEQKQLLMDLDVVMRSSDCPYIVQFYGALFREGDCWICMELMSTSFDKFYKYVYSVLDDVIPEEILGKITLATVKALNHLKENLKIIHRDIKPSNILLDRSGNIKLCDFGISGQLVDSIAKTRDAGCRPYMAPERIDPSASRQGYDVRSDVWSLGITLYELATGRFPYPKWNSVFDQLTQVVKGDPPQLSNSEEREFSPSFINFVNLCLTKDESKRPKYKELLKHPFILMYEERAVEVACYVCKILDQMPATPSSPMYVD
Summary of the method: (§2)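 Lysates immunoblotted with phospho-specific antibodies against SEK1/MKK4, SAPK/JNK, ATF2 and c-jun. Membranes reprobed for total SAPK/JNK as loading control. Representative blots shown.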

[9] = Activation of JNK phosphorylation in human NCI-H1703 cells assessed as ATF2 phosphorylation at Thr71 at 1 uM by Western blot analysis; type: cell-based; summary of the method: as §2
[10] = Activation of JNK phosphorylation in human NCI-H1703 cells assessed as c-jun phosphorylation at Ser63 at 1 uM by Western blot analysis; type: cell-based; summary of the method: as §2
[11] = Activation of JNK phosphorylation in human NCI-H1703 cells assessed as increase in ATF3 protein level at 1 uM within 2 hrs by Western blot analysis; type: cell-based
[12] = Activation of JNK phosphorylation in human NCI-H1703 cells assessed as ATF2 phosphorylation at Thr71 at 1 uM pretreated for 30 mins by Western blot analysis in presence of JNK inhibitor 1,9-pyrazoloanthrone; type: cell-based
Summary of the method: (§3)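 Before compound exposure (1 μM), H1703 cells received the JNK inhibitor 1,9-pyrazoloanthrone at 50 μM for 30 min. Phosphorylated JNK, ATF2 and c-jun, and ATF3 protein, then detected by Western blot. Representative blots shown.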

[13] = Activation of JNK phosphorylation in human NCI-H1703 cells assessed as c-jun phosphorylation at Ser63 at 1 uM pretreated for 30 mins by Western blot analysis in presence of JNK inhibitor 1,9-pyrazoloanthrone; type: cell-based; summary of the method: as §3
[14] = Activation of JNK phosphorylation in human NCI-H1703 cells assessed as increase in ATF3 protein level at 1 uM within 2 hrs by Western blot analysis in presence of JNK inhibitor 1,9-pyrozoloanthrone; type: cell-based; summary of the method: as §3
[15] = Activation of JNK phosphorylation in human NCI-H1703 cells assessed as increase in ATF3 protein level at 1 uM by Western blot analysis; type: cell-based
[16] = Activation of JNK phosphorylation in human NCI-H1703 cells assessed as increase in ATF3 mRNA level at 1 uM after 1.5 hrs by quantitative real-time PCR analysis relative to control; type: cell-based
Summary of the method: (§4)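 Cells were H1703 treated with compound or DMSO control. Total RNA was isolated and residual genomic DNA removed. ATF3 mRNA was measured by quantitative RT-PCR with β-actin as internal control. Reported as mean ± SE.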

[17] = Activation of JNK phosphorylation in human NCI-H1703 cells assessed as increase in ATF3 mRNA level at 5 uM after 1.5 hrs by quantitative real-time PCR analysis relative to control; type: cell-based; summary of the method: as §4
NCI-H1703 [18] = test: Induction of apoptosis in human NCI-H1703 cells assessed as PARP cleavage after 1 to 6 hrs by Western blot analysis; type: functional, cell-based
NCI-H1703 [19] = test: Induction of apoptosis in human NCI-H1703 cells assessed as caspase 3 activation after 1 to 6 hrs by Western blot analysis; type: functional, cell-based
NCI-H1703 [20] = test: Induction of apoptosis in human NCI-H1703 cells assessed as caspase 7 activation after 1 to 6 hrs by Western blot analysis; type: functional, cell-based
NCI-H1703 [21] = test: Cell cycle arrest in human NCI-H1703 cells assessed as accumulation at G2 phase at 1 uM after 6 hrs by FACS analysis (reference value: 8%); type: functional
NCI-H1703 [22] = test: Induction of apoptosis in human NCI-H1703 cells assessed as apoptotic cells at 1 uM after 6 hrs by FACS analysis (reference value: 0.05%); type: functional
NCI-H1703 [23] = test: Upregulation of ATF3 expression in human NCI-H1703 cells at 1 uM pretreated with ATF3 siRNA for 48 hrs before compound challenge measured after 8 hrs by Western blot analysis; type: functional, cell-based
Summary of the method: (§5)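 H1703 cells at 60% confluence transfected with ATF3 siRNA, nonsilencing siRNA or reagent only (mock). After 48 h, cells treated with 1 μM compound or equal-volume DMSO for 8 h, then lysed. Western blots probed for ATF3, cleaved PARP p85 and cleaved caspase-3, with β-actin as loading control.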

NCI-H1703 [24] = test: Induction of apoptosis in human NCI-H1703 cells assessed as PARP p85 cleavage at 1 uM pretreated with ATF3 siRNA for 48 hrs before compound challenge measured after 8 hrs by Western blot analysis; type: functional, cell-based; summary of the method: as §5
NCI-H1703 [25] = test: Induction of apoptosis in human NCI-H1703 cells assessed as caspase 3 cleavage at 1 uM pretreated with ATF3 siRNA for 48 hrs before compound challenge measured after 8 hrs by Western blot analysis; type: functional, cell-based; summary of the method: as §5
NCI-H1703 [26] = test: Antitumor activity against human NCI-H1703 cells xenografted in NCr nu/nu Charles river mouse assessed as tissue death in tumor at 6 umol/kg, iv administered 3 times a week for 3 weeks by H and E staining method relative to control; type: functional, organism-based
Summary of the method: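 Female athymic NCr-nu/nu mice, 7 weeks old, received 5×10^6 H1703 cells s.c. in the flank. Tumors excised 2 h after the last dose, H&E stained, and scored for areas of cell death against vehicle controls.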

Mus musculus [27] = test: Induction of JNK phosphorylation in human NCI-H1703 cells xenografted NCr nu/nu Charles river mouse tumor at 6 umol/kg, iv administered 3 times a week for 3 weeks by immunohistochemical analysis; type: functional, organism-based
Mus musculus [28] = test: Induction of JNK phosphorylation in human NCI-H1703 cells xenografted NCr nu/nu Charles river mouse tumor assessed as increase in ATF3 protein level at 6 umol/kg, iv administered 3 times a week for 3 weeks by immunohistochemical analysis; type: functional, organism-based
[29] = Activation of JNK phosphorylation at Thr183 and Tyr185 in human NCI-H1703 cells at 1 uM pretreated for 1 hr measured after 30 mins by Western blot analysis in presence of ROS scavenger tiron
[30] = Chemical stability of the compound in aqueous phosphate buffered saline assessed as half life at pH 7.4 in presence of 4 mM glutathione; type: physicochemical; details: gsh

CCOC(=O)N1CCN(/[N+]([O-])=N/Oc2ccc([N+](=O)[O-])cc2[N+](=O)[O-])CC1
IC50 (NCI-H1703 [1]): 570 nM
IC50 (NCI-H441): 940 nM
IC50 [2]: 860 nM
IC50 (NCI-H2122): 3170 nM
IC50 [3]: > 10000 nM
growth inhibition (GI) (NCI-H1703 [4]): Active
Activity (NCI-H1703 [5]): 49%
Activity (Mus musculus [6]): 24.9 g
Activity [7]: Active
Activity [8]: Active
Activity [9]: Active
Activity [10]: Active
Activity [11]: Active
Activity [12]: inactive
Activity [13]: inactive
Activity [14]: inactive
Activity [15]: tde
fold change (FC) [16]: 8
fold change (FC) [17]: 10
Activity (NCI-H1703 [18]): Active
Activity (NCI-H1703 [19]): Active
Activity (NCI-H1703 [20]): Active
Activity (NCI-H1703 [21]): 37%
Activity (NCI-H1703 [22]): 14.4%
Activity (NCI-H1703 [23]): inactive
Activity (NCI-H1703 [24]): inactive
Activity (NCI-H1703 [25]): inactive
Activity (NCI-H1703 [26]): Active
Activity (Mus musculus [27]): Active
Activity (Mus musculus [28]): Active
Activity [29]: inactive

CCOC(=O)N1CCCN(/[N+]([O-])=N/Oc2cc(C)c([N+](=O)[O-])cc2[N+](=O)[O-])CC1
t1/2 [30]: 25.7 min
IC50 (NCI-H1703 [1]): 1660 nM
IC50 (NCI-H441): 2020 nM
IC50 [2]: 3000 nM
IC50 (NCI-H2122): 10000 nM
IC50 [3]: > 10000 nM
Activity [7]: inactive

Source: ChEMBL document CHEMBL1914422, “Activation of the c-Jun N-terminal kinase/activating transcription factor 3 (ATF3) pathway characterizes effective arylated diazeniumdiolate-based nitric oxide-releasing anticancer prodrugs” (J Med Chem, 2011)
